This note sets out measurements from ChEMBL document CHEMBL1123309, “Esters and lactones of phenolic amino carboxylic acids: prodrugs for iron chelation” (J Med Chem, 1986).

“And” between values parts separate entries of the source, which are not always exact repeats. Identical values can stand only once.

A short description of series [1]: Compound was evaluated for lethal dose after intraperitoneal administration using iron overload rat model. The format is toxicity, organism-based. Conditions: in vivo, ip.
For series [2], the system named is Mus musculus. The series can be described thus: BDF1 male mice were administered with 300 mg/kg intraperitoneally and number of survivors was determined out of 10 tested. The format is functional. Conditions: route intraperitoneal. An outline of the steps:
(§1)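 Male BDF1 mice were iron-loaded by transfusion of canine red cells. The cells were heparinised, washed twice in isotonic saline and heated at 50 °C for 30 min. Dosing started two days after the last transfusion, once daily for 7 consecutive days. Compounds were given in distilled water or as a fine aqueous suspension with Polysorbate 80 (2% final). Toxic signs were recorded daily and survivors counted per group.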

Series [3] has as its system Mus musculus. The series can be described thus: BDF1 male mice were administered with 250 mg/kg orally and percent change in iron levels was determined in Feces. The format is functional. The conditions noted are these: route oral. An outline of the steps:
(§2)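 Hypertransfused male BDF1 mice (canine red cells, washed and heated at 50 °C for 30 min) were dosed orally for 7 days with compound in distilled water or a fine suspension with Polysorbate 80 (2% final). Daily group urine and pooled feces (1 N HCl digest, 90 °C, 30 min, triplicate) were collected, and liver and spleen were homogenized. Iron was measured by atomic absorption and reported as % change vs transfused control.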

In series [4] the test system is Mus musculus. In words: BDF1 male mice were administered with 250 mg/kg orally and percent change in iron levels was determined in Liver. Conditions: route oral. Type of series: functional. Summed up: as §2
The subject of series [5] is Mus musculus. In words: BDF1 male mice were administered with 250 mg/kg orally and percent change in iron levels was determined in Spleen. Type of series: functional. The conditions noted are these: route oral. Summed up: as §2
In series [6] the test system is Mus musculus. The series can be described thus: BDF1 male mice were administered with 250 mg/kg orally and percent change in iron levels was determined in Urine. The format is functional. The conditions noted are these: route oral. An outline of the steps: as §2
For series [7], the system named is Mus musculus. In words: BDF1 male mice were administered with the compound and number of survivors was determined at a dose 250 mg/kg peroral out of 10 tested. Conditions: route oral. Type of series: functional. Summed up:
as §1

Series [8] deals with Rattus norvegicus. The series can be described thus: Percent change in iron levels was determined in feces using iron overload rat model where the route of administration is Intraperitoneal. Type of series: functional.
Series [9] concerns Rattus norvegicus. The series can be described thus: Percent change in iron levels was determined in urine using iron overload rat model where the route of administration is Intraperitoneal. Type of series: functional.
The test system of series [10] is Rattus norvegicus. In words: Percent change in iron levels was determined in urine using iron overload rat model where the route of administration is Peroral. The format is functional.

Regarding `CCOC(=O)C(NCCNC(C(=O)OCC)c1ccccc1O)c1ccccc1O` (stereo unspecified), in series [1], the LD50 is at least 800 mg/kg.
On to `COC(=O)CN(Cc1ccccc1O)CC1CN(Cc2ccccc2O)CC(=O)O1` (stereo unspecified), for which the No. of survivors in the series with Mus musculus [2] worked out at 10.
Turning to `O=C(CN(CCN(CC(=O)OCc1ccccc1)Cc1ccccc1O)Cc1ccccc1O)OCc1ccccc1`, the Iron change in the series on Mus musculus [3] was -10%; with Mus musculus [4] it was -10%; in the series on Mus musculus [5], -21%; in the series on Mus musculus [6], 62%. For the same compound, in the series on Mus musculus [7], the No. of survivors amounted to 10.
As to `O=C(O)C(NCCNC(C(=O)O)c1ccccc1O)c1ccccc1O` (stereo unspecified), in series [1], the LD50 came to 175 mg/kg. For the same compound, the Iron change was 111% in the series with Rattus norvegicus [8]; 484% with Rattus norvegicus [9]; 19% and 31% with Rattus norvegicus [10].
